In brackets after ≈: the same amount, converted by molar mass.
How the values were obtained:
[1] = test system: Mycobacterium tuberculosis; experiment: Antimycobacterial activity against Mycobacterium tuberculosis H37Rv by agar dilution method; type: functional
Method in brief: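 MIC was determined by agar dilution, in duplicate.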

[2] = test system: Mus musculus; experiment: Phototoxicity in Swiss Albino mouse assessed as ear erythema at 140 mg/kg, po after 24 hrs of irradiation; type: organism-based; set-up: dose 140 mg/kg, route oral; settings: in vivo
[3] = test system: Vero; experiment: Cytotoxicity against Vero cells after 72 hrs by MTT assay; type: cell-based; settings: Chlorocebus sabaeus
Method in brief: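 Vero cells were exposed to serially diluted compound up to 62.5 µg/mL for 72 h. Viability was read by cellular conversion of MTT to formazan (CellTiter 96 non-radioactive proliferation assay), and IC50 was derived.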

[4] = test system: Mycolicibacterium smegmatis; experiment: Antimicrobial activity against Mycobacterium smegmatis by agar dilution method; type: functional
Method in brief: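 Agar dilution against M. smegmatis ATCC 14468; MIC determined in duplicate.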

[5] = test system: Mus musculus; experiment: Phototoxicity in Swiss Albino mouse assessed as ear thickness at 140 mg/kg, po after 48 hrs of irradiation; type: organism-based; set-up: dose 140 mg/kg, route oral; settings: in vivo
Method in brief: (§1)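 Female Swiss albino mice (~2 months, 20-25 g) were fasted ≥18 h and given 140 mg/kg orally by gavage; controls received 0.5% Na-CMC vehicle at 10 mL/kg. UVA started right after dosing, 4 h (~18 J/cm2). Ear thickness was measured before dosing and at 4, ~24, 48, 72 and 96 h, reported as mean of left and right ears ± SEM.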

[6] = test system: Mus musculus; experiment: Phototoxicity in Swiss Albino mouse assessed as ear erythema at 140 mg/kg, po after 96 hrs of irradiation; type: organism-based; set-up: dose 140 mg/kg, route oral; settings: in vivo
[7] = test system: Mus musculus; experiment: Phototoxicity in UV light irradiated Swiss Albino mouse assessed as ear thickness at 140 mg/kg, po; type: organism-based; set-up: dose 140 mg/kg, route oral; settings: in vivo; method in brief: as §1
[8] = test system: Mus musculus; experiment: Phototoxicity in Swiss Albino mouse assessed as ear erythema at 140 mg/kg, po after 4 hrs of irradiation; type: organism-based; set-up: dose 140 mg/kg, route oral; settings: in vivo
[9] = test system: Mus musculus; experiment: Phototoxicity in Swiss Albino mouse assessed as ear thickness at 140 mg/kg, po after 24 hrs of irradiation; type: organism-based; set-up: dose 140 mg/kg, route oral; settings: in vivo; method in brief: as §1
[10] = test system: Mus musculus; experiment: Phototoxicity in Swiss Albino mouse assessed as ear thickness at 140 mg/kg, po after 72 hrs of irradiation; type: organism-based; set-up: dose 140 mg/kg, route oral; settings: in vivo; method in brief: as §1
[11] = test system: Mus musculus; experiment: Phototoxicity in Swiss Albino mouse assessed as ear thickness at 140 mg/kg, po after 4 hrs of irradiation; type: organism-based; set-up: dose 140 mg/kg, route oral; settings: in vivo; method in brief: as §1
[12] = Inhibition of Mycobacterium smegmatis DNA gyrase supercoiling activity; set-up: species or system Mycolicibacterium smegmatis
Method in brief: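 Gyrase purified from M. smegmatis was preincubated with compound in DMSO (5% DMSO in reaction). 400 ng relaxed pUC18 was added in 35 mM Tris-HCl pH 7.5, 5 mM MgCl2, 25 mM K-glutamate, 2 mM spermidine, 2 mM ATP, BSA, tRNA and 5% glycerol, 1 h at 37 °C. Samples were heat-inactivated, run on 1% agarose in TAE, and ethidium-stained; IC50 was derived.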

[13] = test system: Mus musculus; experiment: Phototoxicity in Swiss Albino mouse assessed as ear thickness at 140 mg/kg, po after 96 hrs of irradiation; type: organism-based; set-up: dose 140 mg/kg, route oral; settings: in vivo; method in brief: as §1
[14] = test system: Mus musculus; experiment: Phototoxicity in Swiss Albino mouse assessed as ear erythema at 140 mg/kg, po after 72 hrs of irradiation; type: organism-based; set-up: dose 140 mg/kg, route oral; settings: in vivo
[15] = test system: Mus musculus; experiment: Phototoxicity in UV light irradiated Swiss Albino mouse assessed ear erythema at 140 mg/kg, po; type: organism-based; set-up: dose 140 mg/kg, route oral; settings: in vivo
[16] = test system: Mycobacterium tuberculosis; experiment: Antimycobacterial activity against Mycobacterium tuberculosis ATCC 35801 infected CD1 mouse assessed as spleen bacterial count at 25 mg/kg, ip after 35 days post infection; type: functional; settings: route intraperitoneal
Method in brief: (§2)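 CD-1 mice were infected intravenously via the caudal vein with about 10⁷ viable M. tuberculosis ATCC 35801. Intraperitoneal treatment began 10 days after inoculation and ran for 10 days. At 35 days post-infection, spleens and right lungs were homogenized, serially diluted 10-fold and plated on 7H10 agar at 37 °C in ambient air for 4 weeks. Counts were compared with vehicle-treated controls and given as log CFU ± SEM.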

[17] = test system: Mycobacterium tuberculosis; experiment: Antimycobacterial activity against Mycobacterium tuberculosis ATCC 35801 infected CD1 mouse assessed as lung bacterial count at 25 mg/kg, ip after 35 days post infection; type: functional; settings: route intraperitoneal; method in brief: as §2
[18] = test system: Mus musculus; experiment: Phototoxicity in Swiss Albino mouse assessed as ear erythema at 140 mg/kg, po after 48 hrs of irradiation; type: organism-based; set-up: dose 140 mg/kg, route oral; settings: in vivo
[19] = test system: Mycobacterium tuberculosis; experiment: Antimycobacterial activity against Mycobacterium tuberculosis ATCC 35801 infected CD1 mouse assessed as spleen bacterial count at 50 mg/kg, ip after 35 days post infection; type: functional; settings: route intraperitoneal; method in brief: as §2
[20] = test system: Mycobacterium tuberculosis; experiment: Antimycobacterial activity against Mycobacterium tuberculosis ATCC 35801 infected CD1 mouse assessed as lung bacterial count at 50 mg/kg, ip after 35 days post infection; type: functional; settings: route intraperitoneal; method in brief: as §2

Structure (SMILES) | MIC [1] [µM] | Activity [2] | IC50 [3] [µM] | MIC [4] [µM] | Activity [5] [mm] | Activity [6] | Activity [7] [mm] | Activity [8] | Activity [9] [mm] | Activity [10] [mm] | Activity [11] [mm] | IC50 [12] [µM] | Activity [13] [mm] | Activity [14] | Activity [15] | Log10 cfu [16] | Log10 cfu [17] | Activity [18] | Log10 cfu [19] | Log10 cfu [20]
COc1ccc(CC2C3=C(CCCC3)CCN2c2nc3c(cc2[N+](=O)[O-])c(=O)c(C(=O)O)cn3C2CC2)cc1 (stereo unspecified) | 5.89 (≈ 3.13 µg/mL) | Non-toxic | 118 | 1.47 (≈ 0.78 µg/mL) | 0.38 | Non-toxic | 0.33 | Non-toxic | 0.34 | 0.36 | 0.34 | 56.5 | 0.33 | Non-toxic | Non-toxic | – | – | – | – | –
CC(C)(C)n1cc(C(=O)O)c(=O)c2cc([N+](=O)[O-])c(N3CCC4(CC3)OCCO4)nc21 | 0.9 (≈ 0.389 µg/mL) | – | 144 | 3.61 (≈ 1.56 µg/mL) | – | – | – | – | – | – | – | 92.5 | – | – | – | – | – | – | – | –
NNC(=O)c1ccncc1 [ISONIAZID] | 0.36 (≈ 0.0494 µg/mL) | – | > 456 | 45.6 (≈ 6.25 µg/mL) | – | – | – | – | – | – | – | – | – | – | – | 4.71 | 5.86 | – | – | –
O=C(O)c1cn(-c2ccc(F)cc2)c2nc(N3CCSCC3)c([N+](=O)[O-])cc2c1=O | 0.44 (≈ 0.189 µg/mL) | Non-toxic | 72.6 | 1.81 (≈ 0.779 µg/mL) | 0.26 | Non-toxic | 0.25 | Non-toxic | 0.26 | 0.29 | 0.27 | > 232 | 0.29 | Non-toxic | Non-toxic | – | – | Non-toxic | – | –
CC(C)(C)n1cc(C(=O)O)c(=O)c2cc([N+](=O)[O-])c(N3CCSCC3)nc21 | 0.99 (≈ 0.389 µg/mL) | Non-toxic | 79.6 | 1.99 (≈ 0.781 µg/mL) | 0.29 | Non-toxic | 0.27 | Non-toxic | 0.28 | 0.3 | 0.28 | 102 | 0.32 | Non-toxic | Non-toxic | – | – | Non-toxic | – | –
COc1c(N2CCNC(C)C2)c(F)cc2c(=O)c(C(=O)O)cn(C3CC3)c12 (stereo unspecified) [GATIFLOXACIN] | 1.04 (≈ 0.39 µg/mL) | – | > 155 | 2.08 (≈ 0.781 µg/mL) | – | – | – | – | – | – | – | – | – | – | – | – | – | – | 6.92 | 6.02

— ChEMBL document CHEMBL1138270, “Antimycobacterial activities of novel 1-(cyclopropyl/tert-butyl/4-fluorophenyl)-1,4-dihydro- 6-nitro-4-oxo-7-(substituted secondary amino)-1,8-naphthyridine-3-carboxylic acid” (J Med Chem, 2007)
